Laboratory results taken from ChEMBL document CHEMBL4028911, “Discovery of a Small-Molecule Bromodomain-Containing Protein 4 (BRD4) Inhibitor That Induces AMP-Activated Protein Kinase-Modulated Autophagy-Associated Cell Death in Breast Cancer” (J Med Chem, 2017).
The source made the active and inactive calls. No cut-off for these calls is given here.

Legend:
[1] = target: T1, Serine/threonine-protein kinase ULK1 (Homo sapiens) (UniProt O75385); assay: Activation of recombinant human ULK1 (1 to 649 residues) expressed in baculovirus infected Sf9 cells at 1 to 10^6 nM using MBP as substrate after 60 mins in presence of ATP by […] assay
T1 sequence (whole entry): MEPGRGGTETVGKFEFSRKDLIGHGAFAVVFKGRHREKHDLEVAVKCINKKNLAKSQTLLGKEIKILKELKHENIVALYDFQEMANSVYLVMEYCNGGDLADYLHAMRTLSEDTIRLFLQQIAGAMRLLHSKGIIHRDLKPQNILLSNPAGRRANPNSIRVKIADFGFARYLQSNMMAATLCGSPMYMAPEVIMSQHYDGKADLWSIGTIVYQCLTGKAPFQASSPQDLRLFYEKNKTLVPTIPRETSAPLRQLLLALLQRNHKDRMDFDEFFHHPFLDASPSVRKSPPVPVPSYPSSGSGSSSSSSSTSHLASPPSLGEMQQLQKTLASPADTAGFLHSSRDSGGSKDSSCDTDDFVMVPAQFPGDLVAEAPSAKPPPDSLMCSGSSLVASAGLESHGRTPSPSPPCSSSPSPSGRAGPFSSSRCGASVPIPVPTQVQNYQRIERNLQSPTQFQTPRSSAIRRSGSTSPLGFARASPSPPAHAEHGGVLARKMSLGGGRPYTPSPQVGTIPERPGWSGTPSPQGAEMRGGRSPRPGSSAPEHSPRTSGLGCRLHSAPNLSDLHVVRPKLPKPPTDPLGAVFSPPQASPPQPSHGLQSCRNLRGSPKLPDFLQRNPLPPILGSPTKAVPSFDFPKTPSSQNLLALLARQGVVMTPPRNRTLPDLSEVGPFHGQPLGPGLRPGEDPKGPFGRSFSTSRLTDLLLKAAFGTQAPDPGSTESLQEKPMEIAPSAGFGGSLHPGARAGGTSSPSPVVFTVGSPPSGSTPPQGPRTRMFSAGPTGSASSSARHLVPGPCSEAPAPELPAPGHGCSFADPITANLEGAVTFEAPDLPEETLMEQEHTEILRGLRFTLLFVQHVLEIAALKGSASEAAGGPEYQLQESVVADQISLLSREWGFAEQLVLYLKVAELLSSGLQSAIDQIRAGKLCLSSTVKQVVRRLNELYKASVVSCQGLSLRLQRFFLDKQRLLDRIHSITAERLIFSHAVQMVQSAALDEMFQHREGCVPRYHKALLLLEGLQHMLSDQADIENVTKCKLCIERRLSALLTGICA
Outline: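 ADP-Glo luminescent kinase assay; AMPK or ULK1 enzyme, substrate, ATP and compound diluted in 40 mM Tris pH 7.5, 20 mM MgCl2, 0.1 mg/ml BSA, 50 µM DTT. Enzyme (10 ng) mixed with MBP (0.1 µg/µl)/ATP (10 µM) and compound, 60 min at room temperature. ADP-Glo reagent 40 min, then detection reagent 30 min, luminescence read; signal rises with kinase activity.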

MCF7 [2] = assay: Inhibition of BRD4 protein expression in human MCF7 cells at 1.5 uM measured up to 36 hrs by Western blot analysis; type: functional, cell-based
Outline: (§1)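 MCF-7 (1.5 μM) or MDA-MB-231 (3 μM) cells treated for indicated times. Adherent and floating cells lysed in RIPA with 1 mM PMSF. Equal protein run on 10-15% SDS-PAGE, blotted to PVDF, blocked in milk or BSA, HRP/ECL detection. β-actin loading control.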

[3] = target: T2, Bromodomain-containing protein 4 (Homo sapiens, UniProt O60885); assay: Inhibition of BRD4 in human MDA-MB-231 cells assessed as downregulation of c-Myc expression at 3 uM measured up to 36 hrs by Western blot analysis; type: cell-based; outline: as §1
MCF7 [4] = assay: Induction of autophagy in human MCF7 cells assessed as downregulation of p62/SQSTM1 expression at 1.5 uM in presence of ATG5 siRNA by Western blot analysis; type: functional, cell-based
[5] = target: Bromodomain testis-specific protein (Homo sapiens, UniProt Q58F21); assay: Inhibition of recombinant human N-terminal GST-tagged BRDT bromodomain-1 (22 to 138 residues) expressed in Escherichia coli expression system after 120 mins by TR-FRET assay
Outline: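 TR-FRET bromodomain binding. Recombinant BRD domain, BET ligand and test agent in 20 μl assay buffer with 1% DMSO final. Incubated 120 min at room temperature. Blank lacks BET ligand.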

Mus musculus [6] = assay: In vivo Antiproliferative activity in BALB/c mouse xenografted with human MCF7 cells assessed as reduction in Ki-67 positive cells at 100 mg/kg, ig administered once a day for 24 days by hematoxylin-staining based immunohistochemistry analysis; type: functional, organism-based
Outline: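 Xenograft tumors from vehicle and 100 mg/kg groups were formalin-fixed and sectioned. Antigen retrieval by microwaving in EDTA buffer (pH 8.0) or citrate buffer (pH 6.0). […] Percentage of positive staining quantified.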

Mus musculus [7] = assay: In vivo inhibition of c-Myc expression in BALB/c mouse xenografted with human MDA-MB-231 cells at 100 mg/kg, ig administered once a day for 27 days by Western blot analysis; type: functional, organism-based
Outline: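 Tumor tissues excised from MCF-7 or MDA-MB-231 xenograft mice were lysed and analysed by western blot for BRD4, c-Myc, LC3 and cleaved caspase-3.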

MCF7 [8] = assay: Downregulation of HMGB1 expression in human MCF7 cells at 1.5 uM measured up to 24 hrs by Western blot analysis; type: functional, cell-based
Outline: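 MCF-7 (1.5 µM) or MDA-MB-231 (3 µM) cells treated for indicated times. Adherent and floating cells lysed in RIPA with 1 mM PMSF, 4°C for 1 h. Equal protein run on 10-15% SDS-PAGE, transferred to PVDF, blocked with milk or BSA, probed with primary then HRP secondary antibodies, ECL detection; β-actin as loading control.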

MCF7 [9] = assay: Antitumor activity against human MCF7 cells xenografted in nude BALB/c mouse assessed as reduction in tumor weight at 25 to 100 mg/kg, ig administered once a day for 24 days measured every 3 days relative to control; type: functional, organism-based
Outline: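 Female BALB/c nude mice, 6-8 weeks, 20-22 g, injected subcutaneously with 5×10^6 MCF-7 or MDA-MB-231 cells. At 100 mm³ tumor volume (V = L×W²/2), split into four groups: 25, 50 or 100 mg/kg intragastric once daily for 24 or 27 days, or vehicle. Tumor volume and body weight measured every 3 days; tumors excised and weighed at end. MCF-7 n=7, MDA-MB-231 n=6 per group.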

[10] = target: T2, Bromodomain-containing protein 4; assay: Inhibition of recombinant human BRD4 bromodomain-2 (342 to 460 residues) expressed in Escherichia coli expression system after 120 mins by TR-FRET assay

Which Activity [1] does the source give for `Cc1cc(-c2nc3sc4c(c3c(=O)[nH]2)CCN(C)C4)cc(C)c1O` here?
Its Activity is “inactive”.

What about the inhibition (MCF7 [2]) of the same molecule?
Its inhibition is “Active”.

And the inhibition [3]?
Its inhibition is “Active”.

What about the Activity (MCF7 [4]) of the same molecule?
The Activity was “inactive”.

What about the IC50 [5] of the same molecule?
The IC50 was > 100000 nM.

And the Activity (Mus musculus [6])?
Its Activity is “Active”.

What about the Activity (Mus musculus [7]) of the same molecule?
Its Activity is “Active”.

What about the Activity (MCF7 [8]) of the same molecule?
Its Activity is “Active”.

And the Activity (MCF7 [9])?
The Activity was “Active”.

And the IC50 [10]?
The IC50 was 930 nM.
